In ChEMBL document CHEMBL4689842, “EUbOPEN Chemogenomics Library wave 1” (2021):

Tested on: HEK-293T
Assay: Multiplex assay against HEK293T;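 on Population Tubulin-Different-Phenotype (%): share of the cells with healthy nuclei that show this phenotype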
Format: toxicity, cell-based
Details: human
Procedure, shortened: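 With compound added, live cells were imaged on a CQ1 microscope at 37°C and 5% CO2; staining with Hoechst33342, BioTracker Green Microtubule Cytoskeleton Dye, MitoTracker Red and Annexin V Alexa Fluor 680 had been done at seeding. The CellPathfinder machine-learning gating scheme split cells into Hoechst high-intensity objects or normal cells, normal cells into healthy, pyknosed or fragmented nuclei, and pyknosed cells into mitotic or apoptotic. The tubulin, mitochondrial-mass and membrane-permeability phenotypes are per cents of healthy-nucleus cells.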

[1] = 12 h, 1 µM, compound concentration 1 uM, replicate 1
[2] = 12 h, 1 µM, compound concentration 1 uM, replicate 2
[3] = 12 h, 10 µM, compound concentration 10 uM, replicate 1
[4] = 12 h, 10 µM, compound concentration 10 uM, replicate 2
[5] = 24 h, 1 µM, compound concentration 1 uM, replicate 1
[6] = 24 h, 1 µM, compound concentration 1 uM, replicate 2
[7] = 24 h, 10 µM, compound concentration 10 uM, replicate 1
[8] = 24 h, 10 µM, compound concentration 10 uM, replicate 2
[9] = 48 h, 1 µM, compound concentration 1 uM, replicate 1
[10] = 48 h, 1 µM, compound concentration 1 uM, replicate 2
[11] = 48 h, 10 µM, compound concentration 10 uM, replicate 1
[12] = 48 h, 10 µM, compound concentration 10 uM, replicate 2

CN(C)CC#Cc1ccc(OCCCc2sc(N3CCc4cccc(C(=O)Nc5nc6ccccc6s5)c4C3)nc2C(=O)O)c(F)c1 [A-1155463]
Population Apoptotic (%) [1]: 33% | Population Fragmented Nuclei (%) [1]: 12% | Population Healthy Nuclei (%) [1]: 42% | Population Hoechst High Intensity Objects (%) [1]: 11% | Population Membrane Permeable-Phenotype (%) [1]: 2% | Population Mitochondria Different-Phenotype (%) [1]: 68% | Population Mitotic Cells (%) [1]: 66% | Population Normal (%) [1]: 88% | Population Pyknosed Nuclei (%) [1]: 45% | Population Tubulin-Different-Phenotype (%) [1]: 40% | Total Cell Count [1]: 278 | Population Apoptotic (%) [2]: 15% | Population Fragmented Nuclei (%) [2]: 4% | Population Healthy Nuclei (%) [2]: 44% | Population Hoechst High Intensity Objects (%) [2]: 3% | Population Membrane Permeable-Phenotype (%) [2]: 6% | Population Mitochondria Different-Phenotype (%) [2]: 17% | Population Mitotic Cells (%) [2]: 84% | Population Normal (%) [2]: 96% | Population Pyknosed Nuclei (%) [2]: 50% | Population Tubulin-Different-Phenotype (%) [2]: 17% | Total Cell Count [2]: 177 | Population Apoptotic (%) [3]: 40% | Population Fragmented Nuclei (%) [3]: 8% | Population Healthy Nuclei (%) [3]: 41% | Population Hoechst High Intensity Objects (%) [3]: 10% | Population Membrane Permeable-Phenotype (%) [3]: 13% | Population Mitochondria Different-Phenotype (%) [3]: 63% | Population Mitotic Cells (%) [3]: 59% | Population Normal (%) [3]: 89% | Population Pyknosed Nuclei (%) [3]: 49% | Population Tubulin-Different-Phenotype (%) [3]: 64% | Total Cell Count [3]: 288 | Population Apoptotic (%) [4]: 18% | Population Fragmented Nuclei (%) [4]: 20% | Population Healthy Nuclei (%) [4]: 39% | Population Hoechst High Intensity Objects (%) [4]: 7% | Population Membrane Permeable-Phenotype (%) [4]: 10% | Population Mitochondria Different-Phenotype (%) [4]: 17% | Population Mitotic Cells (%) [4]: 81% | Population Normal (%) [4]: 92% | Population Pyknosed Nuclei (%) [4]: 39% | Population Tubulin-Different-Phenotype (%) [4]: 26% | Total Cell Count [4]: 263 | Population Apoptotic (%) [5]: 48% | Population Fragmented Nuclei (%) [5]: 11% | Population Healthy Nuclei (%) [5]: 38% | Population Hoechst High Intensity Objects (%) [5]: 14% | Population Membrane Permeable-Phenotype (%) [5]: 4% | Population Mitochondria Different-Phenotype (%) [5]: 54% | Population Mitotic Cells (%) [5]: 51% | Population Normal (%) [5]: 85% | Population Pyknosed Nuclei (%) [5]: 50% | Population Tubulin-Different-Phenotype (%) [5]: 37% | Total Cell Count [5]: 286 | Population Apoptotic (%) [6]: 10% | Population Fragmented Nuclei (%) [6]: 4% | Population Healthy Nuclei (%) [6]: 56% | Population Hoechst High Intensity Objects (%) [6]: 2% | Population Membrane Permeable-Phenotype (%) [6]: 17% | Population Mitochondria Different-Phenotype (%) [6]: 7% | Population Mitotic Cells (%) [6]: 89% | Population Normal (%) [6]: 97% | Population Pyknosed Nuclei (%) [6]: 39% | Population Tubulin-Different-Phenotype (%) [6]: 24% | Total Cell Count [6]: 220 | Population Apoptotic (%) [7]: 42% | Population Fragmented Nuclei (%) [7]: 12% | Population Healthy Nuclei (%) [7]: 43% | Population Hoechst High Intensity Objects (%) [7]: 10% | Population Membrane Permeable-Phenotype (%) [7]: 14% | Population Mitochondria Different-Phenotype (%) [7]: 35% | Population Mitotic Cells (%) [7]: 57% | Population Normal (%) [7]: 89% | Population Pyknosed Nuclei (%) [7]: 44% | Population Tubulin-Different-Phenotype (%) [7]: 54% | Total Cell Count [7]: 298 | Population Apoptotic (%) [8]: 24% | Population Fragmented Nuclei (%) [8]: 19% | Population Healthy Nuclei (%) [8]: 52% | Population Hoechst High Intensity Objects (%) [8]: 3% | Population Membrane Permeable-Phenotype (%) [8]: 20% | Population Mitochondria Different-Phenotype (%) [8]: 13% | Population Mitotic Cells (%) [8]: 75% | Population Normal (%) [8]: 96% | Population Pyknosed Nuclei (%) [8]: 28% | Population Tubulin-Different-Phenotype (%) [8]: 48% | Total Cell Count [8]: 287 | Population Apoptotic (%) [9]: 33% | Population Fragmented Nuclei (%) [9]: 16% | Population Healthy Nuclei (%) [9]: 35% | Population Hoechst High Intensity Objects (%) [9]: 17% | Population Membrane Permeable-Phenotype (%) [9]: 9% | Population Mitochondria Different-Phenotype (%) [9]: 30% | Population Mitotic Cells (%) [9]: 66% | Population Normal (%) [9]: 82% | Population Pyknosed Nuclei (%) [9]: 48% | Population Tubulin-Different-Phenotype (%) [9]: 37% | Total Cell Count [9]: 322 | Population Apoptotic (%) [10]: 5% | Population Fragmented Nuclei (%) [10]: 7% | Population Healthy Nuclei (%) [10]: 78% | Population Hoechst High Intensity Objects (%) [10]: 4% | Population Membrane Permeable-Phenotype (%) [10]: 19% | Population Mitochondria Different-Phenotype (%) [10]: 4% | Population Mitotic Cells (%) [10]: 94% | Population Normal (%) [10]: 95% | Population Pyknosed Nuclei (%) [10]: 13% | Population Tubulin-Different-Phenotype (%) [10]: 26% | Total Cell Count [10]: 397 | Population Apoptotic (%) [11]: 40% | Population Fragmented Nuclei (%) [11]: 15% | Population Healthy Nuclei (%) [11]: 56% | Population Hoechst High Intensity Objects (%) [11]: 11% | Population Membrane Permeable-Phenotype (%) [11]: 30% | Population Mitochondria Different-Phenotype (%) [11]: 13% | Population Mitotic Cells (%) [11]: 59% | Population Normal (%) [11]: 88% | Population Pyknosed Nuclei (%) [11]: 28% | Population Tubulin-Different-Phenotype (%) [11]: 52% | Total Cell Count [11]: 390 | Population Apoptotic (%) [12]: 8% | Population Healthy Nuclei (%) [12]: 65% | Population Hoechst High Intensity Objects (%) [12]: 3% | Population Membrane Permeable-Phenotype (%) [12]: 43% | Population Mitochondria Different-Phenotype (%) [12]: 2% | Population Mitotic Cells (%) [12]: 91% | Population Normal (%) [12]: 96% | Population Pyknosed Nuclei (%) [12]: 19% | Population Tubulin-Different-Phenotype (%) [12]: 48% | Total Cell Count [12]: 365
